High-throughput results as filed in PubChem BioAssay.
GPR7 antag – GPR7 receptor antagonists, primary screen, cell-based, fluorescence, single concentration | GPR7-expressing cells, fluorescence antagonist assay | hit rate 1.1% among 290,000 | inhibition, % at 4.4 µM | Neuropeptides B/W receptor type 1 (Homo sapiens), P48145; in the data active means inhibition above about 16%, passing the limit was not always enough;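 further: cells stimulated with the agonist NPW; 0% = agonist with vehicle and 100% = vehicle without agonist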
LANA-H2B inh – blockers of LANA interaction with H2A/H2B – biochemical, FP readout, HTS, primary screen | Protein LANA1 (Human herpesvirus 8 type P (isolate GK18)), Q9QR71 | cell-free LANA-H2A/H2B peptide, fluorescence polarization | inhibition, % (test concentration not listed) | hit rate 0.6% among 320,000 | AID 2629, 2010; in the data active means inhibition mostly above about 10%, no sharp cut-off; inactive means mostly below about 6.7%
TAAR1 agonist – human TAAR1 agonists, primary screen, Fluo-8 calcium fluorescence, CHO RD-HGA16 cells. Trace amine-associated receptor 1 (Homo sapiens), Q96RJ0. vehicle wells 0%, saturating PEA agonist 100%. activation, % at 3 µM. hit rate 0.99% among 360,000. AID 624467, 2012;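 active means activation above the mean activation of all test compounds in the run plus 3 SD, cut at about 38% in these data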
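Test system: RD-HGA16 (CHO) cells co-expressing Gα16 and hTAAR1 | Doses: Single dose, 3 µM | Schedule: 17-24 h seeding, 75 min 37 °C dye, 30 min RT | Evaluation: % activation from peak over basal fluorescence ratio, DMSO-to-PEA scaled | Technique: Kinetic Fluo-8 calcium fluorescence | Benchmarks: Low control DMSO, high control PEA (EC100)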
TAAR1 antagonist – human TAAR1 antagonists, primary screen, Fluo-8 calcium fluorescence, CHO RD-HGA16 cells | antagonist | inhibition, % at 3 µM | hit rate 1.5% among 360,000 | AID 624466, 2012;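 active means inhibition above a per-plate cutoff, the mean inhibition of test compounds on that plate plus 3 SD, cut at about 49% in these data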;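 further: 0% = DMSO plus EC80 beta-PEA response and 100% = DMSO alone without agonist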
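Material: RD-HGA16 CHO cells with stable hTAAR1 and Gα16; Dosing: single nominal final test compound concentration of 3 µM; Schedule: seeding 17-24 h prior, 75-min 37 °C, 30-min RT dye loading; Detection: kinetic Fluo-8 calcium fluorescence measurement; Measure: % inhibition from peak post-agonist over basal fluorescence ratio; Benchmarks: vehicle and agonist controls.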
zfTRPN1 agonist – zebrafish TRPN1 channel agonists, primary screen, cell-based, HEK293, calcium fluorescence; HEK293 zebrafish TRPN1-YFP, Fluo-8 calcium fluorescence; 100% = response to 87 µM carbachol; activation, % at 3 µM; hit rate 0.18% among 220,000; AID 1424, 2008;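 active means activation above its plate's cutoff, the mean activation of test wells on that plate plus 3 SD, cut at about 19% in these data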;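 further: 0% = DMSO alone and 100% = 87 µM carbachol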
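Material – zebrafish TRPN1-YFP in HEK293 cells · Doses – 3 µM single point · Schedule – dye 1 h 37 °C plus 30 min RT · Signal – Fluo-8 calcium fluorescence, excitation 470-495 nm, emission 515-575 nm · Read-out – % activation versus carbachol response · Control set – carbachol high, DMSO low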
TRPML3 ag – human TRPML3 channel agonists, primary screen, cell-based, HEK293 TRPML3-YFP, Fluo-8 calcium fluorescence, 3 µM. Mucolipin-3 (Homo sapiens), Q8TDD5. 100% = the carbachol control signal. activation, % at 3 µM. hit rate 0.29% among 220,000;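 active means activation above its plate's cutoff, the mean activation of the plate's test wells plus 3 SD, cut at about 12% in these data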;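 further: 0% = DMSO only wells and 100% = carbachol wells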
Target sequence (Q8TDD5 whole entry, looked up): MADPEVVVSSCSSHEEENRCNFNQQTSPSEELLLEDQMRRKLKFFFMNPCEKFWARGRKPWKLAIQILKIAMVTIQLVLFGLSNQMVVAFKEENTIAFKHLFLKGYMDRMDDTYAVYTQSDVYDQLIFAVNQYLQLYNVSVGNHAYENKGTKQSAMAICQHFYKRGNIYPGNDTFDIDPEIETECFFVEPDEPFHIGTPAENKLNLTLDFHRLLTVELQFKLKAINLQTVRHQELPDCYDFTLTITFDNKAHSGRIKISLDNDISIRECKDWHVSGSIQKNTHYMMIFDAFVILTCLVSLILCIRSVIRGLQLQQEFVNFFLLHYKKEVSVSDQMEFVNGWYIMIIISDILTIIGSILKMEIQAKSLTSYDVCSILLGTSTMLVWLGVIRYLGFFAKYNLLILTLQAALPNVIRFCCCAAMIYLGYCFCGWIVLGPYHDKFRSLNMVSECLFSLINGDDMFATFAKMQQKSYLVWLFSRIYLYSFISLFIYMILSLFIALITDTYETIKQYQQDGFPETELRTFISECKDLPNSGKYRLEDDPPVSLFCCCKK
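Test system: HEK293 cells stably carrying human TRPML3-YFP; Doses: single dose, 3 µM final nominal compound, 0.3% DMSO final; Schedule: dye loading 1 h 37 °C then 30 min ambient, 125 s read; Technique: Fluo-8 calcium fluorescence; Benchmarks: high control carbachol 87 µM, low control DMSO.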
TAAR1 ag confirm – human TAAR1 agonists, retest of hits, confirmation, Fluo-8 calcium fluorescence, CHO RD-HGA16 cells; scaled: DMSO 0%, maximal phenethylamine 100%; AID 651783, 2012; activation, % at 3 µM; shares compounds with TAAR1 agonist; hit rate 82% among 2,400;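 active means activation above a cutoff set at the run's mean compound activation plus 3 SD, cut at about 39% in these data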
Ga16 nonsel ag – nonselective calcium mobilization agonists, CHO-Ga16 cells, counter-screen for hTAAR1 agonist project, cell-based, fluorescence, CHO-Ga16 parental line. shares compounds with TAAR1 agonist. Fluo-8 calcium fluorescence; normalized to maximal ATP response, DMSO zero. activation, % at 3 µM. hit rate 50% among 2,400;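 active means activation above the run cutoff, the mean activation over all tested wells plus 3 SD, cut at about 12% in these data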;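 further: 0% = DMSO wells and 100% = maximal ATP response on the peak over basal ratio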
TAAR1 desens – TAAR1 desensitization by agonist hits, confirmation, counter-screen for TAAR1 agonist project, cell-based, fluorescence, tachyphylaxis; hit rate 46% among 2,400; shares compounds with TAAR1 agonist; inhibition, % at 3 µM; CHO RD-HGA16 hTAAR1, Fluo-8 calcium, beta-PEA response inhibition;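 active means inhibition above the run cutoff, the mean inhibition of all test compounds plus 3 SD, cut at about 49% in these data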;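 further: beta-PEA stimulus applied at its EC80; loss of beta-PEA calcium signal after compound pretreatment read as receptor desensitization; 0% = DMSO with beta-PEA at EC80 and 100% = DMSO alone without agonist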
Ga16 nonsel ant – inhibition of ATP-evoked calcium response in CHO-Ga16 cells, counter-screen for TAAR1 agonist project, cell-based, fluorescence | shares compounds with TAAR1 agonist | CHO-Ga16 ATP-induced calcium, Fluo-8 fluorescence | inhibition, % at 3 µM | hit rate 39% among 2,400;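 active means inhibition above the plate's mean compound inhibition plus 3 SD, computed per plate, cut at about 22% in these data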;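 further: 0% = EC80 ATP with DMSO and 100% = DMSO wells without ATP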
Active calls of the source: *. Most compounds without a hit are left out; they make up all but 3.4% or so of the library.

`Fc1ccc(CCNCc2ccccc2Cl)cc1` gave GPR7 antag -9, LANA-H2B inh -6, TAAR1 agonist 64*, TAAR1 antagonist -18, zfTRPN1 agonist -1, TRPML3 ag 0, TAAR1 ag confirm 62*, Ga16 nonsel ag 8, TAAR1 desens 24 and Ga16 nonsel ant 6.
`CCCCN1C(=O)NC(=O)C2(Cc3c(nc4ccccn4c3=O)N3CCc4ccccc4C32)C1=O` (stereo not given) gave GPR7 antag -11, LANA-H2B inh 4, TAAR1 agonist 61*, TAAR1 antagonist 24, zfTRPN1 agonist 1, TRPML3 ag 1, TAAR1 ag confirm 90*, Ga16 nonsel ag 33*, TAAR1 desens 40 and Ga16 nonsel ant 11.
For COc1cccc(CNCCc2cccc(F)c2)c1OC the results were GPR7 antag -4, LANA-H2B inh 15, TAAR1 agonist 66*, TAAR1 antagonist -10, TAAR1 ag confirm 77*, Ga16 nonsel ag 1, TAAR1 desens 44 and Ga16 nonsel ant 9.
`N#CC12c3ccccc3C(=O)N1Cc1cnnn1-c1ccccc12` (stereo not given) gave TAAR1 agonist 1 and TAAR1 antagonist -7.
Screening O=C(NCCN1CCC2(CC1)C(=O)NCN2c1ccccc1)c1ccc(Cl)cc1 returned TAAR1 agonist 108*, TAAR1 antagonist 105*, TAAR1 ag confirm 92*, Ga16 nonsel ag 72*, TAAR1 desens 106* and Ga16 nonsel ant 100*.
Screening O=C(NCCN1CCC2(CC1)C(=O)NCN2c1ccccc1)c1ccc(F)cc1 returned TAAR1 agonist 98*, TAAR1 antagonist 100*, TAAR1 ag confirm 63*, Ga16 nonsel ag 50*, TAAR1 desens 95* and Ga16 nonsel ant 79*.
`COc1cccc(-c2ccc3c(c2)C2c4cnnn4-c4ccccc4C(=O)N2CC3)c1` (stereo not given) gave TAAR1 agonist 0 and TAAR1 antagonist 2.
For Cc1ccc(CNCCc2ccc(F)cc2)s1 the results were GPR7 antag -12, LANA-H2B inh -4, TAAR1 agonist 29 and TAAR1 antagonist -17.
`COc1cc(O)cc2c1C(=O)O[C@@H](C)CCCC(=O)CCCCC2` gave GPR7 antag 29, LANA-H2B inh -5, TAAR1 agonist 62*, TAAR1 antagonist 19, TAAR1 ag confirm 30, Ga16 nonsel ag 10, TAAR1 desens 10 and Ga16 nonsel ant 18.
`CC1(C)OC(c2ccccc2)=C/C(=C/C=C2C(=O)NC(=O)NC2=O)O1` gave GPR7 antag -15, LANA-H2B inh -6, TAAR1 agonist 98*, TAAR1 antagonist 70*, zfTRPN1 agonist 46*, TRPML3 ag 24*, TAAR1 ag confirm 10, Ga16 nonsel ag 21*, TAAR1 desens 31 and Ga16 nonsel ant 33*.
COC(=O)C1=C(c2ccc(OC(F)(F)F)cc2)C[C@@H]2CC[C@H]1N2C(=O)NCc1ccco1 was read as TAAR1 agonist -2 and TAAR1 antagonist -8.
Screening O=C(c1ccccc1)N1Cc2cc(Br)ccc2-n2nncc2C1 returned TAAR1 agonist 3 and TAAR1 antagonist -19.
`CN1/C(=C\C=Nc2ccccc2)C(C)(C)c2ccccc21` gave GPR7 antag -10, LANA-H2B inh -7, TAAR1 agonist 14, TAAR1 antagonist 1, zfTRPN1 agonist 0 and TRPML3 ag 2.
Screening Cc1cc(/C=C2\C(=O)NC(=O)N(c3ccc(Cl)cc3)C2=O)c(C)n1-c1sc2c(c1C#N)CCCC2 returned GPR7 antag -4, LANA-H2B inh 0, TAAR1 agonist 2, TAAR1 antagonist -5, zfTRPN1 agonist 2 and TRPML3 ag 0.
`CCCCN1C(=O)NC(=O)C2(Cc3c(nc4c(C)cccn4c3=O)N3CCc4ccccc4C32)C1=O` (stereo not given) gave GPR7 antag 3, LANA-H2B inh 10, TAAR1 agonist 57*, TAAR1 antagonist 38, zfTRPN1 agonist -1, TRPML3 ag 0, TAAR1 ag confirm 72*, Ga16 nonsel ag 28*, TAAR1 desens 49* and Ga16 nonsel ant 27*.
C=CCC1([C@@H](C)CCC)C(=O)NC(=O)NC1=O was read as TAAR1 agonist 0 and TAAR1 antagonist 7.
Oc1ccc(C2NCc3ccccc3-n3cccc32)cc1Cl (stereo not given) was read as GPR7 antag 3, LANA-H2B inh -3, TAAR1 agonist 18, TAAR1 antagonist -11, zfTRPN1 agonist 0 and TRPML3 ag 1.
